Results from different studies.
Protocols differ between the studies behind these lines.
PIM3: Serine/threonine-protein kinase pim-3 (PIM3, Homo sapiens, UniProt Q86V86)

SMILES	target	observed	action	method	concentration	measurement	value
Nc1ncc(-c2nc(N3CCOCC3)nc(N3CCOCC3)n2)c(C(F)F)n1	PIM3	binding	–	competition with immobilised ligand	10 µM	remaining binding	89%
CCN(CC)CCCC[C@H](NC(=O)[C@H](CC(C)C)NC(=O)[C@H](C)NC(=O)[C@H](Cc1ccccc1)NC(=O)c1ccc(C(C)(C)C)cc1)C(=O)N[C@@H](CO)C(=O)OC	Bromodomain testis-specific protein, BD1 (BRDT, Homo sapiens, UniProt Q58F21)	thermal stability	–	DSF	25 µM	ΔTm	-0.19 °C
Cc1nn(C)cc1-c1nc2c(N3CCN(Cc4ccc(Cl)cc4)CC3)c(Cl)cnc2[nH]1	PIM3	binding	–	competition with immobilised ligand	1 µM	remaining binding	100%
C=CC(=O)N1CCC[C@@H](n2nc(-c3ccc(Oc4ccccc4)cc3)c3c(N)ncnc32)C1	Dual specificity tyrosine-phosphorylation-regulated kinase 1B (DYRK1B, Homo sapiens, UniProt Q9Y463)	cell-free assay	–	–	1 µM	remaining signal	136%
CCOC(=O)c1ccc(OC(=O)CCCCCNC(=N)N)cc1	Ubiquitin carboxyl-terminal hydrolase isozyme L3 (UCHL3, Homo sapiens, UniProt P15374)	enzyme activity	inhibitor	–	10 µM	inhibition	4%
COc1ncccc1-c1cnn2ccc(N3CCN(C(=O)OC(C)C)CC3)nc12	Dual specificity testis-specific protein kinase 1 (TESK1, Homo sapiens, UniProt Q15569)	binding	–	competition with immobilised ligand	1 µM	remaining binding	93%
N#Cc1ccc(NCCNCC(=O)N2N=CCC2C#N)nc1 (centres unmarked)	Dipeptidyl peptidase 2 (Homo sapiens, UniProt Q9UHL4)	enzyme activity	inhibitor	–	10 µM	inhibition	30%
O=C(Nc1cccnn1)N1CCN([C@@H]2CCOc3cc(C(F)(F)F)ccc32)CC1	5-hydroxytryptamine receptor 1B (Htr1b, Rattus norvegicus, UniProt P28564)	cell-free assay	–	–	20 µM	inhibition	9%
